In all, about 320,000 compounds went through this assay and about 380 (0.12%) were called active.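 The calls were made as follows: active = percent inhibition above the cutoff of mean plus 3 SD of all tested compounds, set per screening campaign (cut at about 20% in these data); inactive = the rest.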 Many of the other results were omitted from the sample, so actives are more common in it than they were.

Chain of Photoreceptor-specific nuclear receptor (Homo sapiens) (Q9Y5X4 whole entry, looked up): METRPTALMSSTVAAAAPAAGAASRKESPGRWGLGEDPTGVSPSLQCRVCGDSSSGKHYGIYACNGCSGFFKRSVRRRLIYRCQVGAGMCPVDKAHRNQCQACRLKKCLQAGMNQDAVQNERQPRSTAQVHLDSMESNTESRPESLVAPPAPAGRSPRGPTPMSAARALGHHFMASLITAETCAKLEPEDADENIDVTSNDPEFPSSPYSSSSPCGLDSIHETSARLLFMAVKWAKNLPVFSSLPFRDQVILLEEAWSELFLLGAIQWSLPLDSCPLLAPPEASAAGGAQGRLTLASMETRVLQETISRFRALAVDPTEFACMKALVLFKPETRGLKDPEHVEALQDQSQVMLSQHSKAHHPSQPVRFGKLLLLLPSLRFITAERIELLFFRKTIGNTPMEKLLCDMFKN

The target of this assay is Photoreceptor-specific nuclear receptor (Homo sapiens) (UniProt Q9Y5X4). In words: disruption of NR2E3 corepressor interaction – biochemical, TR-FRET, GST-NR2E3, biotin-RetCOR, NR2E3 agonist project, primary screen (AID 2300).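 Also: 0% = DMSO wells and 100% = biotin wells as full block of FRET.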 The following applies: 1536-well, at 4.78 µM, hits give high values. In short, it runs like this: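 Material: NR2E3–RetCOR corepressor complex | Quantity: 1.35 nM GST-tagged NR2E3 final | Schedule: 5 h at 4 °C | Replication: Singlicate compound wells | Reagent: RetCOR corepressor, biotinylated, 7 nM | Controls: Biotin wells as high control, 0.6% DMSO wells as low control | Signal: TR-FRET, Eu(K)-anti-GST donor, streptavidin-D2 acceptor, ex 340, em 617/671 nm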
Take `CCCCC(=O)Nc1c2c(nn1-c1ccc([N+](=O)[O-])cc1)CS(=O)(=O)C2`: the inhibition of corepressor binding is 2.14% (inactive).
Next, `O=C(C1=C(O)C(=O)N(Cc2ccccc2)C1c1ccco1)c1ccco1` (stereo unspecified): 13% (inactive).
In the case of `O=C(CNC(=O)c1ccc(Br)o1)NCC1CCCO1` (stereo unspecified), the inhibition of corepressor binding was 1.48% (inactive).
Next, `CN(C(=O)CSc1nnc(-c2ccc(C(C)(C)C)cc2)n1C)C1CCS(=O)(=O)C1` (stereo unspecified): -0.57% (inactive); `C/C(=N/O)c1ccc(N2C(=O)C3C4C=CC(C3C2=O)C2C3C(=O)N(c5ccc(/C(C)=N/O)cc5)C(=O)C3C42)cc1` (stereo unspecified): -3.35% (inactive).
Turning to `Cc1c(Cl)c([N+](=O)[O-])nn1CC(=O)NCCCN1CCOCC1`, the inhibition of corepressor binding was 4.17% (inactive).
Next, `Cc1coc2c(O)cc3c(c12)OC1(N2CCCCC2)C(=O)NCCCC31` (stereo unspecified): -2.68% (inactive); `CN(C(=O)CN1C(=O)NC(C)(CCc2ccccc2)C1=O)c1ccccc1` (stereo unspecified): 3.26% (inactive); `CC(=O)N=c1ncn(CC(COC(C)=O)OC(C)=O)c2nc[nH]c12` (stereo unspecified): 0.37% (inactive).
As for `O=C(c1ccc(Br)o1)N(c1ccccn1)C1CCCCC1`, the inhibition of corepressor binding was -1.56% (inactive).
Next, `O=C(CCN1C(=O)c2ccncc2C1=O)Nc1cc(F)ccc1F`: -0.36% (inactive); `O=C(Nc1nccs1)C1CCN(S(=O)(=O)c2ccc(Cl)c(C(F)(F)F)c2)CC1`: 5.22% (inactive); `N#Cc1c(N)nc2c3c(sc(=N)c2c1N)NC(=O)CC3c1ccccc1Cl` (stereo unspecified): 27.7% (active).
In the case of `Cc1ccc(Sc2ccncc2S(N)(=O)=O)cc1`, the inhibition of corepressor binding is 0.79% (inactive).
With `COc1ccccc1C(=O)Nc1ccnn1C1CCN(Cc2cnn(C)c2)CC1`, the inhibition of corepressor binding is -1.2% (inactive).
Next, `CCCC(=O)n1nc(NCc2ccc(OC)cc2)nc1NCc1ccc(OC)cc1`: -0.61% (inactive).
Take `CCOC(=O)c1ccc(NC(=S)N2CCN(c3ccccn3)CC2)cc1`: the inhibition of corepressor binding is 43.1% (active).
Turning to `CCOC(=O)c1ccc(N=C2SC(C(=O)NC)CC(=O)N2CCc2ccccc2)cc1` (stereo unspecified), the inhibition of corepressor binding is -2.67% (inactive).
Next, `CCOc1cc(C2/C(=C(/O)c3ccc(S(=O)(=O)N4CCCCC4)cc3)C(=O)C(=O)N2CCOC)ccc1O` (stereo unspecified): 0.08% (inactive); `CC1(C)CN(c2ccc(-c3ccnc4ncnn34)cc2)C1=O`: -0.76% (inactive); `CSc1sc(C)cc1C1C(C#N)=C(N)N(c2cccnc2)C2=C1C(=O)CCC2` (stereo unspecified): 0.82% (inactive).
With `Cc1ccc(CN2CCN(c3ccccc3Cl)CC2)o1`, the inhibition of corepressor binding was 0.07% (inactive).
Next, `CCN(CC)S(=O)(=O)c1ccc(N(C)Cc2cccc(OC)c2OC)nc1`: -0.21% (inactive); `Cc1ccc(-c2nc(CSCC(=O)NC3CCN(Cc4ccccc4)CC3)c(C)o2)cc1`: 1.78% (inactive).
Next, `CCC(CC)C(=O)Nc1c2c(nn1-c1ccc(C)cc1)CS(=O)(=O)C2`: 0.73% (inactive).
On to `CCc1ccnc(NS(=O)(=O)c2ccc3c(c2)OCCO3)c1`, for which the inhibition of corepressor binding was -3.2% (inactive).

(Values after PubChem BioAssay AID2300 (The Scripps Research Institute Molecular Screening Center, 2010).)
